Columns and labels:
[1] = biological target: purified deoxycytidine deaminase (dCDA) (Homo sapiens, UniProt P32320); assay: Deoxycytidine deaminase activity; type: biochemical; details: 37°C; for deamination as substrate of dCDA: 500 μM substrate, no inhibitor
Procedure, shortened: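 Purified dCDA (source not stated) run at 37°C with 500 μM dCyd or gemcitabine as substrate and 500 μM competing compound. Every run included a blank (no substrate or inhibitor) and a substrate-only control. Stopped after 15 or 25 min with 40% w/v TCA, then neutralised with trioctylamine/trichlorotrifluoroethane […]. Substrates and the deoxyuridine or difluorodeoxyuridine products measured by reversed-phase HPLC. Unpaired t-test.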

[2] = system: TAX II-1 malignant fibrous histiocytoma xenograft; assay: Xenograft testing, ip; type: in vivo, nude mice; details: TAX II-1, ip at MTD
Procedure, shortened: (§1)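 Female BALB/c nude mice anaesthetised with propanidid 5 mg/10 g ip. Tumour fragments (~2 mm cubes) implanted sc in each flank. Treatment started at minimum diameter 4 mm (32 mm3): liposomal test compound or gemcitabine ip q3dx5 at MTD. RTV = Vx/V0 ×100, group median. T/C = treated/control RTV ×100; SGD counts doubling times gained. Deaths within 2 weeks after the last dose counted as toxic. Mann–Whitney U, p<0.05.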

[3] = system: MA-11 breast cancer xenograft; assay: Xenograft testing, ip; type: in vivo, nude mice; details: MA-11, ip at MTD
Procedure, shortened: as §1

[4] = system: THX malignant melanoma xenograft; assay: Xenograft testing, ip; type: in vivo, nude mice; details: ip every third day for five doses at MTD
Procedure, shortened: as §1

C26-A cells = assay: Growth inhibition, SRB assay, 72 h exposure; type: cell-based, murine; details: Mus musculus
[5] = system: MiaPaCa-2 pancreatic cancer xenograft; assay: Xenograft testing, ip; type: in vivo, nude mice; details: MiaPaCa-2, ip every third day for five doses at MTD
Procedure, shortened: as §1

L1210/L5 cells = assay: Growth inhibition, cell counting, 72 h exposure; type: cell-based, murine; details: Mus musculus, L1210, 72 h
Procedure, shortened: (§2)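 Suspension cells in RPMI-1640 with 10% FCS. L5/L4A6 medium had 60 μM 2-mercaptoethanol and 250 ng/ml gentamicin; BCLO had 3.2 mM glutamine and gentamicin; Bara-C had 5% FCS plus 5% rat serum. Seeding: 50,000 (L5), 100,000 (L4A6), 150,000 (BCLO) or 175,000 (Bara-C) cells/well. Drug (final 2.10−10 to 10−3 M) added at plating; counted at 72 h. IC50 interpolated against 0%/100% controls.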

[6] = system: AG6000 cells (gemcitabine resistant A2780 variant, dCK deficient); assay: Growth inhibition, SRB assay, 72 h exposure; type: cell-based; details: Homo sapiens, AG6000, 72 h
Procedure, shortened: (§3)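 Monolayer cells seeded on day 1 at 6,000 (A2780), 18,000 (AG6000) or 8,000 (C26-G) cells/well. Drug dilutions added on day 2, final 2.10−10 to […], from a 20 mM DMSO stock (DMSO ≤1%). After 72 h, fixed with ice-cold TCA for 60 min and stained with sulforhodamine B. Relative growth taken from OD versus control wells. IC50 interpolated from straight-line curves.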

[7] = system: C26-G cells (gemcitabine resistant); assay: Growth inhibition, SRB assay, 72 h exposure; type: cell-based, murine; details: Mus musculus
Procedure, shortened: as §3

THX cells = assay: Growth inhibition with or without nucleoside transport inhibitors; type: cell-based, human; details: for IC50: Homo sapiens
Procedure, shortened: (§4)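 Cells grown in suspension in RPMI-1640-based medium and plated at 2.5.105 cells/ml. NBMPR (100 μM) or dipyridamole (4 μg/ml) was present or absent, with serial dilutions of test compound or gemcitabine. Cells counted after 72 h. Growth set relative to plated cells (0%) and untreated 72 h cells (100%). IC50 read from a straight-line interpolated curve.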

MOLT4/C8 cells = assay: as above; type: cell-based; details: Homo sapiens
Procedure, shortened: as §4

LOX cells = assay: as above; type: cell-based; details: Homo sapiens
Procedure, shortened: as §4

[8] = system: L4A6 cells (cytarabine resistant L1210 variant); assay: Growth inhibition, cell counting, 72 h exposure; type: cell-based, murine; details: Mus musculus, L1210, 72 h
Procedure, shortened: as §2

[9] = system: human colon cancer xenograft Co6044; assay: Xenograft testing, oral; type: in vivo, nude mice
[10] = system: PANC-1 pancreatic cancer xenograft; assay: Xenograft testing, ip; type: in vivo, nude mice; details: PANC-1, ip every third day for five doses at MTD
Procedure, shortened: as §1

[11] = system: H-146 small cell lung cancer xenograft; assay: Xenograft testing, ip; type: in vivo, nude mice; details: H-146, ip at MTD
Procedure, shortened: as §1

A2780 cells = assay: Growth inhibition, SRB assay, 72 h exposure; type: cell-based; details: Homo sapiens, A2780, 72 h
Procedure, shortened: as §3

MOLT4 cells = assay: Growth inhibition with or without nucleoside transport inhibitors; type: cell-based, human; details: for IC50: Homo sapiens
Procedure, shortened: as §4

[12] = Co6044, oral, days 1, 4 and 7, 20 mg/kg
[13] = Co6044, oral, days 1, 4 and 7, 40 mg/kg

Chain of purified deoxycytidine deaminase (dCDA) (P32320 whole entry): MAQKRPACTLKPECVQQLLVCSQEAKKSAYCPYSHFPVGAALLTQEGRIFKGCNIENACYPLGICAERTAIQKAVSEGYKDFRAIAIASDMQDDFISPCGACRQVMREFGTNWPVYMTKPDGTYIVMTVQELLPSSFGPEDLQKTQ

## Nc1ccn([C@H]2C[C@H](O)[C@@H](CO)O2)c(=O)n1 [dCyd, deoxycytidine]
[1]
  deamination as substrate of dCDA: 312 pmol/hr/μl enzyme

## Nc1ccn([C@@H]2O[C@H](CO)[C@@H](O)C2(F)F)c(=O)n1 [gemcitabine, 2′,2′-difluorodeoxycytidine]
[2]
  antitumor activity (in words): inactive
[3]
  antitumor activity (in words): some activity
[4]
  SGD: > 6.25
C26-A cells
  IC50: 16 ± 4 nM
[5]
  Deaths: 7/7
L1210/L5 cells
  IC50: 1.9 ± 0.6 nM
[6]
  IC50: 185000 ± 108000 nM
[7]
  IC50: 20 ± 10 nM
THX cells; 4 μg/ml dipyridamole
  decrease in sensitivity by dipyridamole: 115 fold
THX cells; 100 μM NBMPR
  decrease in sensitivity by NBMPR: 55 fold
THX cells; +Dipyridamole 4 μg/ml
  IC50: 310 ± 130 nM
THX cells; +NBMPR 100 μM
  IC50: 150 ± 50 nM
THX cells; no transport inhibitor
  IC50: 2.7 ± 0.7 nM
MOLT4/C8 cells; Molt4/C8, MOLT4/C8, +Dipyridamole 4 μg/ml
  IC50: 7620 ± 590 nM
MOLT4/C8 cells; Molt4/C8, MOLT4/C8, +NBMPR 100 μM
  IC50: 8310 ± 1200 nM
MOLT4/C8 cells; Molt4/C8, MOLT4/C8, no transport inhibitor
  IC50: 460 ± 120 nM
LOX cells; +Dipyridamole 4 μg/ml
  IC50: 610 ± 220 nM
LOX cells; +NBMPR 100 μM
  IC50: 1150 ± 60 nM
LOX cells; no transport inhibitor
  IC50: 4.7 ± 1 nM
[8]
  IC50: 8800 ± 3600 nM
[9]; [12]
  Deaths: 0/7
  Weight loss (%): 0%
[9]; [13]
  Deaths: 5/7
  Maximal T/C (%): 8%
  Weight loss (%): 1%
[9]; Co6044 bearing mice, oral, at similar doses as the ip administration
  toxicity (in words): very toxic
[10]
  Deaths: 4/9
[1]; 500 μM each
  dFdU formed when dCyd and gemcitabine were added simultaneously: 1,127 pmol/hr/μl enzyme
[1]
  deamination as substrate of dCDA: 624 pmol/hr/μl enzyme
[11]
  antitumor activity (in words): not active
A2780 cells
  IC50: 1.5 ± 0.6 nM
MOLT4 cells; MOLT-4, MOLT4, +Dipyridamole 4 μg/ml
  IC50: 610 ± 260 nM
MOLT4 cells; MOLT-4, MOLT4, +NBMPR 100 μM
  IC50: 820 ± 250 nM
MOLT4 cells; MOLT-4, MOLT4, no transport inhibitor
  IC50: 3 ± 3.3 nM
MOLT4 cells; MOLT4, 4 μg/ml dipyridamole
  decrease in sensitivity by dipyridamole: 203 fold
MOLT4 cells; MOLT4, 100 μM NBMPR
  decrease in sensitivity by NBMPR: 273 fold

— publication PMC3076580 (Investigational New Drugs, 2010)
